Key:
Plasmodium falciparum = experiment: Antiplasmodial activity against Plasmodium falciparum 3D7 infected in human erythrocytes assessed as parasite growth inhibition after 72 hrs by SYBR Green I dye based fluorescence assay; assay type: functional, organism-based; conditions: 3D7, 72 h
Method in brief: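 P. falciparum 3D7, sorbitol-synchronized, in O+ human erythrocytes at 5% hematocrit and 0.5% parasitemia. Medium: RPMI 1640 with 2% human serum, 0.5% Albumax II and 0.2% NaHCO3, at 37 °C in 5% CO2. Triplicate serial dilutions, 0.001% final DMSO, 80 nM chloroquine as positive control, 72 h. SYBR Green I lysis for 1 h in the dark (ex 485/em 530 nm). IC50 by nonlinear regression of counts against log concentration.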

[1] = Cytotoxicity against rat L6 cells after 72 hrs by alamar blue assay; assay type: cell-based
Method in brief: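 Rat L6 skeletal myoblasts plated at 50,000 cells/well in RPMI 1640 with L-glutamine and 10% FBS, left to adhere 3 h, then exposed to serial dilutions for 72 h. Alamar Blue added for 2 h at 37 °C, fluorescence read at ex 536/em 588 nm. TC50 taken as the concentration halving fluorescence relative to inhibitor-free wells.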

[2] = Selectivity index, ratio of CC50 for rat L6 cells to IC50 for Plasmodium falciparum 3D7; assay type: functional

Structure (SMILES)	IC50 (Plasmodium falciparum)	CC50 at 72 h [1]	Ratio CC50/IC50 [2]
CN(C)c1cc[n+](Cc2ccc(Cn3cnc4c(N)ncnc43)cc2)cc1	14300 nM	–	–
Nc1ncnc2c1ncn2Cc1ccc(C[n+]2ccc(N3CCCC3)cc2)cc1	6430 nM	–	–
CN(C)c1cc[n+](Cc2ccc(-c3ccc(Cn4cnc5c(N)ncnc54)cc3)cc2)cc1	4840 nM	–	–
Nc1ncnc2c1ncn2Cc1ccc(-c2ccc(C[n+]3ccc(N4CCCC4)cc3)cc2)cc1	191 nM	–	–
CN(C)c1cc[n+](Cc2ccc(CCc3ccc(Cn4cnc5c(N)ncnc54)cc3)cc2)cc1	191 nM	–	–
Nc1ncnc2c1ncn2Cc1ccc(CCc2ccc(C[n+]3ccc(N4CCCC4)cc3)cc2)cc1	93 nM	–	–
CN(C)c1cc[n+](Cc2ccc(CCCCc3ccc(Cn4cnc5c(N)ncnc54)cc3)cc2)cc1	162 nM	–	–
Nc1ncnc2c1ncn2Cc1ccc(CCCCc2ccc(C[n+]3ccc(N4CCCC4)cc3)cc2)cc1	460 nM	–	–
CN(C)c1cc[n+](Cc2ccc(Cn3cnc(N)c4ncnc3-4)cc2)cc1	> 22700 nM	–	–
CN(C)c1cc[n+](Cc2ccc(-c3ccc(Cn4cnc(N)c5ncnc4-5)cc3)cc2)cc1	949 nM	–	–
Nc1ncn(Cc2ccc(CCc3ccc(C[n+]4ccc(N5CCCC5)cc4)cc3)cc2)c2ncnc1-2	210 nM	–	–
CN(C)c1cc[n+](Cc2ccc(CCCCc3ccc(Cn4cnc(N)c5ncnc4-5)cc3)cc2)cc1	930 nM	–	–
Nc1ncn(Cc2ccc(CCCCc3ccc(C[n+]4ccc(N5CCCC5)cc4)cc3)cc2)c2ncnc1-2	84 nM	–	–
CN(C)c1cc[n+](Cc2ccc(C[n+]3ccc(N4CCCC4)cc3)cc2)cc1	94 nM	–	–
CN(C)c1cc[n+](Cc2ccc(-c3ccc(C[n+]4ccc(N5CCCC5)cc4)cc3)cc2)cc1.[Br-].[Br-]	3 nM	5.1 µg/mL	3187.5
CN(C)c1cc[n+](Cc2ccc(CCc3ccc(C[n+]4ccc(N5CCCC5)cc4)cc3)cc2)cc1.[Br-].[Br-]	3 nM	0.123 µg/mL	58.6
CN(C)c1cc[n+](Cc2ccc(CCCCc3ccc(C[n+]4ccc(N5CCCC5)cc4)cc3)cc2)cc1.[Br-].[Br-]	2 nM	0.012 µg/mL	8.6

Structure (SMILES)	IC50 (Plasmodium falciparum)	CC50 at 72 h [1]	Ratio CC50/IC50 [2]
CN(c1ccc(Cl)cc1)c1cc[n+](Cc2ccc(C[n+]3ccc(N4CCCC4)cc3)cc2)cc1	92 nM	–	–
CN(c1ccc(Cl)cc1)c1cc[n+](Cc2ccc(-c3ccc(C[n+]4ccc(N5CCCC5)cc4)cc3)cc2)cc1	38 nM	–	–
CN(c1ccc(Cl)cc1)c1cc[n+](Cc2ccc(CCc3ccc(C[n+]4ccc(N5CCCC5)cc4)cc3)cc2)cc1	31 nM	–	–
CN(c1ccc(Cl)cc1)c1cc[n+](Cc2ccc(CCCCc3ccc(C[n+]4ccc(N5CCCC5)cc4)cc3)cc2)cc1	37 nM	–	–
CN(C)c1cc[n+](Cc2ccc(C[n+]3ccc(N(C)c4ccc(Cl)cc4)cc3)cc2)cc1	66 nM	–	–
CN(C)c1cc[n+](Cc2ccc(-c3ccc(C[n+]4ccc(N(C)c5ccc(Cl)cc5)cc4)cc3)cc2)cc1.[Br-].[Br-]	7 nM	0.122 µg/mL	24.4
CN(C)c1cc[n+](Cc2ccc(CCc3ccc(C[n+]4ccc(N(C)c5ccc(Cl)cc5)cc4)cc3)cc2)cc1.[Br-].[Br-]	5 nM	0.1 µg/mL	28.6
CN(C)c1cc[n+](Cc2ccc(CCCCc3ccc(C[n+]4ccc(N(C)c5ccc(Cl)cc5)cc4)cc3)cc2)cc1	45 nM	–	–
CN(C)c1cc[n+](Cc2ccc(Cn3cnc4c(SCc5ccccc5)ncnc43)cc2)cc1	122 nM	–	–
c1ccc(CSc2ncnc3c2ncn3Cc2ccc(C[n+]3ccc(N4CCCC4)cc3)cc2)cc1	411 nM	–	–
CN(C)c1cc[n+](Cc2ccc(-c3ccc(Cn4cnc5c(SCc6ccccc6)ncnc54)cc3)cc2)cc1	3220 nM	–	–
c1ccc(CSc2ncnc3c2ncn3Cc2ccc(-c3ccc(C[n+]4ccc(N5CCCC5)cc4)cc3)cc2)cc1	119 nM	–	–
CN(C)c1cc[n+](Cc2ccc(CCc3ccc(Cn4cnc5c(SCc6ccccc6)ncnc54)cc3)cc2)cc1	92 nM	–	–
c1ccc(CSc2ncnc3c2ncn3Cc2ccc(CCc3ccc(C[n+]4ccc(N5CCCC5)cc4)cc3)cc2)cc1	149 nM	–	–
CN(C)c1cc[n+](Cc2ccc(CCCCc3ccc(Cn4cnc5c(SCc6ccccc6)ncnc54)cc3)cc2)cc1	500 nM	–	–
c1ccc(CSc2ncnc3c2ncn3Cc2ccc(CCCCc3ccc(C[n+]4ccc(N5CCCC5)cc4)cc3)cc2)cc1	54 nM	–	–

Source: ChEMBL document CHEMBL3351532, “In vitro antiplasmodial and cytotoxic activities of asymmetrical pyridinium derivatives” (Eur J Med Chem, 2014)
